Here are results for 14 compounds from PubChem BioAssay.

Usually inhibition stands for the drop in the measured response relative to a control, in per cent.

SMILES strings stand for the structures. Active and inactive are the calls of the source.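 How the source made its calls, unless noted: active means inhibition of the reporter signal at or above 50%; inactive means inhibition below 50%.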

A short description of experiment [1]: inhibitors of TNFa-induced NFkB p65 translocation, primary screen, imaging, HUVEC, MLSMR starter and 10KST1 sets (AID 438;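 active means inhibition above 20% together with a positive visual image hit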;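 further: compound added about 3h40 before a 20 min TNFalpha stimulation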;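 on inhibition: signal is the nuclear over cytoplasmic p65 intensity ratio per well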). As to conditions: HUVEC TNFa-induced p65 nuclear translocation; cell count: measured here: nuclei count (cytotoxicity indicator), at 2.08 µM; inhibition: at 2 µM, stronger effect = higher value, 0% TNFa-plus-vehicle, 100% no-TNFa wells.
Experiment [2] can be described thus: inhibitors of mutant huntingtin aggregation, primary screen, imaging, exon1htt(103Q)mCFP cells, high-content imaging (AID 483;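 active means visual image review flags a hit and inhibition of aggregation exceeds 20%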;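 further: compound exposure lasted 3 days before fixation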;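 on nuclei count: percent of the per-plate median nuclei count of sample wells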). As to conditions: exon1htt(103Q)mCFP cell line, aggregate imaging, at 2 µM; inhibition of aggregation: stronger effect = higher value; nuclei count: measured here: cell count, toxicity.
The nature of experiment [3]: inhibitors of E-selectin induction by TNFa, primary screen, imaging, HUVEC, immunofluorescence, MLSMR starter and 10KST1 sets (AID 487;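 active means visually confirmed hit in the image check and inhibition above 20%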;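 on inhibition: signal is fraction of cell area covered by stained E-selectin grains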;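 on nuclei count: 100% = median nuclei count of all wells on the same plate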). The conditions noted are these: HUVEC TNFalpha-induced E-selectin immunofluorescence imaging, at 2 µM; inhibition: stronger effect = higher value; nuclei count: measured here: cell number, toxicity.
Experiment [4] deals with Voltage-gated potassium channel subunit beta-2 (Rattus norvegicus) (UniProt P62483). In words: KvBeta enzyme negative modulators, primary screen, biochemical, NADPH fluorescence (AID 622;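 active means fluorescence slope higher than the sample average by over 3 SD, cut at about -0.22 in these data, passing the limit was not always enough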;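 further: slope of raw intensity against log time taken from 70 to 1610 s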). As to conditions: recombinant KvBeta, 4-cyanobenzaldehyde reduction, at 10 µM, stronger effect = higher value.
Chain of Voltage-gated potassium channel subunit beta-2 (Rattus norvegicus) (P62483 whole entry, looked up): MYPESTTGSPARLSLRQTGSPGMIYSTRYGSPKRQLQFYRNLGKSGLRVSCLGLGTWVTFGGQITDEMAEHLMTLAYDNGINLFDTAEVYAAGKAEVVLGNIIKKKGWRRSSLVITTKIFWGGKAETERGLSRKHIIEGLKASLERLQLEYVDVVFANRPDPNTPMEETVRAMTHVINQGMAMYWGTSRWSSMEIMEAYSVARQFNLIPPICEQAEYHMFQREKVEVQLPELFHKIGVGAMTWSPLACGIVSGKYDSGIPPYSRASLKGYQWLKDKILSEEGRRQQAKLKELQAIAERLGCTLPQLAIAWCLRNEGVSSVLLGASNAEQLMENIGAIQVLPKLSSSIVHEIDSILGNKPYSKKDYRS
The target is the same in experiment [5]. As to the kind of experiment: KvBeta positive modulators, primary screen, biochemical, NADPH fluorescence (AID 623;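 active means NADPH fluorescence slope more negative than the mean of all samples by about 3 SD, 99.7% confidence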;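 further: fluorescence intensity change per second fitted from 20 to 320 s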). As to conditions: Recombinant KvBeta, NADPH fluorescence decrease slope, 10 min; at 10 µM; stronger effect = lower value.
Experiment [6] concerns the target Muscarinic acetylcholine receptor M4 (Homo sapiens) (UniProt P08173). As to the kind of experiment: compounds altering M4/GIRK thallium flux, either direction, primary screen, M4 allosteric agonist project, cell-based, HEK293 M4/GIRK, BTC-AM (AID 625;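 active means fluorescence slope after compound addition differing from the mean of all tested samples at 99.7% confidence, mostly higher but some lower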;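 further: thallium influx through GIRK channels coupled to M4 in HEK293 cells with BTC-AM dye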). The conditions noted are these: at 10 µM, actives lie on both sides. In short, it runs like this: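 Material: HEK293 cells with M4 receptor and GIRK channels; Times: cells overnight at 37 °C, BTC-AM loading 1 h, reads 2 min total; Technique: kinetic BTC-AM fluorescence sampled at 1 Hz, 10 s pre-addition baseline; Read-out basis: slope over 15–24 s of trace normalized to starting intensity; Controls: carbachol positive, DMSO negative.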

A short description of experiment [7]: inhibitors of Sendai virus-induced IRF3 signaling, primary screen, TLR/RLR signaling modifier project, cell-based, Sendai virus stimulus, luciferase, 10K MLSCN set (AID 602276;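 active means inhibition at or above 50% at 10 µM; inactive means inhibition below 50%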;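 further: firefly luciferase from ISG56 promoter only with Renilla not read in this screen; 0% = Sendai virus plus DMSO and 100% = medium plus DMSO without virus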). As to conditions: HEK293 RL24 IRF3 luciferase reporter, at 10 µM, stronger effect = higher value.
Experiment [8] is described as follows: inhibitors of poly I:C-induced TLR3 signaling, primary screen, cell-based, poly I:C stimulus, luciferase, 10K MLSCN set (AID 602277). The conditions noted are these: HEK293-TLR3 RL24 IRF3 luciferase reporter, at 10 µM, stronger effect = higher value.

Chain of Muscarinic acetylcholine receptor M4 (Homo sapiens) (P08173 whole entry, looked up): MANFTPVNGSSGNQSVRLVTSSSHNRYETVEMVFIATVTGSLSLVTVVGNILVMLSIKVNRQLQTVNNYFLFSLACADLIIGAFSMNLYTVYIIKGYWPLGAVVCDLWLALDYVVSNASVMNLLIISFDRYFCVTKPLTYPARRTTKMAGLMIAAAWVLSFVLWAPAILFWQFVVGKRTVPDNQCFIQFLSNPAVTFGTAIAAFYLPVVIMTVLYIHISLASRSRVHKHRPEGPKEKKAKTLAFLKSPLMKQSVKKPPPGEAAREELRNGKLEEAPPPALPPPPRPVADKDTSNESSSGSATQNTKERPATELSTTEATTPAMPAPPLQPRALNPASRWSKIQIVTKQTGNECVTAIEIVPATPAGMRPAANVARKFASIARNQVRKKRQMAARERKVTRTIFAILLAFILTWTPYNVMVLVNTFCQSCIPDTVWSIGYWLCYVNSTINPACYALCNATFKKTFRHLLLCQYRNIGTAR

As for `COc1ccc(NS(=O)(=O)c2c(C)[nH]c(=O)[nH]c2=O)c(OC)c1`, the cell count in experiment [1] came to 409. Besides, the inhibition was 3.8% (inactive) in experiment [1], -40.5% (inactive) in experiment [3], 7.23% (inactive) in experiment [7] and 13.8% (inactive) in experiment [8]. In addition, in experiment [2], the inhibition of aggregation is 7.4% (inactive). The nuclei count in experiment [2] is 103%; in experiment [3] it was 113%. In addition, the fluorescence slope in experiment [4] is -0.565 (inactive); in experiment [6] it was 0.00529 (inactive). In experiment [5], the NADPH fluorescence slope is -2.6e-05 (inactive).
Regarding `O=C(Cc1nn[nH]n1)NCCC1=CCCCC1`, in experiment [1], the cell count worked out at 402. The inhibition is 1.7% (inactive) in experiment [1], -1.4% (inactive) in experiment [3], 5.61% (inactive) in experiment [7] and 18% (inactive) in experiment [8]. The inhibition of aggregation in experiment [2] was 2.5% (inactive). In addition, the nuclei count in experiment [2] was 99.7%; in experiment [3], 113%. The fluorescence slope is -0.567 (inactive) in experiment [4] and 0.00606 (inactive) in experiment [6]. Besides, the NADPH fluorescence slope in experiment [5] was -8.7e-06 (inactive).
`Oc1ccccc1C1=Nc2nc3ccccc3n2C(c2ccccc2)C1` (centres undefined): the cell count in experiment [1] turned out to be 579. The inhibition in experiment [1] was 6.8% (inactive); in experiment [3] it was -49.5% (inactive); in experiment [7], -38.4% (inactive); in experiment [8], -68.7% (inactive). Besides, the inhibition of aggregation in experiment [2] is 3.6% (inactive). Further, the nuclei count was found to be 107% in experiment [2] and 102% in experiment [3]. In addition, the fluorescence slope in experiment [4] was -0.539 (inactive); in experiment [6], 0.00255 (inactive). In addition, in experiment [5], the NADPH fluorescence slope was -7.3e-05 (inactive).
Take `Cc1ccc2cc(C#N)c(N3CCCC3)nc2c1C`: the cell count in experiment [1] stood at 360. The inhibition in experiment [1] was 4.8% (inactive); in experiment [3], -49.6% (inactive); in experiment [7], 13.3% (inactive); in experiment [8], -29.1% (inactive). Moreover, the inhibition of aggregation in experiment [2] was 10% (inactive). For the same compound, the nuclei count in experiment [2] is 111%; in experiment [3], 110%. The fluorescence slope in experiment [4] was -0.195 (inactive); in experiment [6] it was 0.00646 (inactive). In addition, the NADPH fluorescence slope in experiment [5] is -2.2e-05 (inactive).
As for `C=CCn1c(C)cc(C(=O)CSc2nc3ccccc3c(=O)[nH]2)c1C`, the cell count in experiment [1] is 278. Also, the inhibition was -0.8% (inactive) in experiment [1], -59.5% (inactive) in experiment [3], -41.3% (inactive) in experiment [7] and -75.7% (inactive) in experiment [8]. Moreover, in experiment [2], the inhibition of aggregation was 11.4% (inactive). Further, the nuclei count in experiment [2] was 92%; in experiment [3], 104%. For the same compound, the fluorescence slope in experiment [4] was -0.52 (inactive); in experiment [6] it was 0.0056 (inactive). Also, the NADPH fluorescence slope in experiment [5] is -3.3e-05 (inactive).
In the case of `Cc1noc(NS(=O)(=O)c2ccc(N3C(=O)c4ccccc4C3=O)cc2)c1C`, the cell count in experiment [1] was determined as 754. Besides, the inhibition was -11.1% (inactive) in experiment [1], -0.4% (inactive) in experiment [3], 6.19% (inactive) in experiment [7] and 25.2% (inactive) in experiment [8]. For the same compound, in experiment [2], the inhibition of aggregation is 6.1% (inactive). The nuclei count is 104% in experiment [2] and 93.6% in experiment [3]. The values for the fluorescence slope in experiment [4] and in experiment [6] were -0.533 (inactive) and 0.00521 (inactive), respectively. For the same compound, in experiment [5], the NADPH fluorescence slope was -3.7e-05 (inactive).
As for `CC(C)[C@H](NC(=O)[C@@H]1CSCN1C(=O)OC(C)(C)C)C(=O)NCC1CCC(C(=O)O)CC1` (some centres undefined), in experiment [1], the cell count was determined as 341. Besides, the inhibition in experiment [1] was 8.6% (inactive); in experiment [3], 17.3% (inactive); in experiment [7], 25.1% (inactive); in experiment [8], 22.7% (inactive). Moreover, the inhibition of aggregation in experiment [2] is 11.9% (inactive). Besides, the nuclei count was 92.5% in experiment [2] and 84.4% in experiment [3]. The figures for the fluorescence slope in experiment [4] and in experiment [6] were -0.579 (inactive) and 0.00513 (inactive), respectively. The NADPH fluorescence slope in experiment [5] is 1.8e-05 (inactive).
For the compound `COC(=O)CCc1c(C)c(C#N)c2nc3ccccc3n2c1N1CCCC1`, in experiment [1], the cell count turned out to be 490. Besides, the inhibition in experiment [1] was -2.7% (inactive); in experiment [3] it was -103% (inactive); in experiment [7] it was 15% (inactive); in experiment [8], -5.51% (inactive). In addition, in experiment [2], the inhibition of aggregation was 9.1% (inactive). In addition, the nuclei count in experiment [2] was found to be 103%; in experiment [3], 159%. Moreover, the values for the fluorescence slope in experiment [4] and in experiment [6] were -0.0763 (active) and 0.00578 (inactive), respectively. Also, the NADPH fluorescence slope in experiment [5] was -4e-06 (inactive).
Consider `CCCn1c(SCC(=O)N2CCCc3ccccc32)nnc1-c1ccccn1`, for which the cell count in experiment [1] is 471. Moreover, the inhibition in experiment [1] was -0.8% (inactive); in experiment [3], -20.1% (inactive); in experiment [7], 20.3% (inactive); in experiment [8], 20% (inactive). The inhibition of aggregation in experiment [2] was -0.4% (inactive). The nuclei count came to 100% in experiment [2] and 113% in experiment [3]. For the same compound, the fluorescence slope in experiment [4] is -0.59 (inactive); in experiment [6], 0.00584 (inactive). In experiment [5], the NADPH fluorescence slope was -6.6e-06 (inactive).
In the case of `CC(C)N(C=O)C1(C(=O)NC2CCCCC2)CCCCC1`, in experiment [1], the cell count came out at 584. Further, the inhibition is -6.3% (inactive) in experiment [1], -9.4% (inactive) in experiment [3], 10.2% (inactive) in experiment [7] and 13.5% (inactive) in experiment [8]. Moreover, the inhibition of aggregation in experiment [2] was 15.2% (inactive). In addition, the nuclei count was found to be 114% in experiment [2] and 113% in experiment [3]. Further, the fluorescence slope is -0.551 (inactive) in experiment [4] and 0.00567 (inactive) in experiment [6]. For the same compound, in experiment [5], the NADPH fluorescence slope is -4.6e-06 (inactive).
Regarding `Cc1cc(NC(=O)COc2cccc3cccnc23)no1`, in experiment [1], the cell count turned out to be 465. Further, the inhibition in experiment [1] is 2% (inactive); in experiment [3] it was -67.8% (inactive); in experiment [7], -7.48% (inactive); in experiment [8] it was -15.6% (inactive). Also, in experiment [2], the inhibition of aggregation was 11.9% (inactive). Besides, the nuclei count is 103% in experiment [2] and 106% in experiment [3]. For the same compound, the results for the fluorescence slope in experiment [4] and in experiment [6] were -0.385 (inactive) and 0.00637 (inactive), respectively. The NADPH fluorescence slope in experiment [5] is -2.5e-05 (inactive).
Take `O=C1CC(Cc2ccccc2)C(=O)N1CCc1ccc2c(c1)OCO2` (centres undefined): the cell count in experiment [1] was 480. Moreover, the inhibition in experiment [1] was 3.5% (inactive); in experiment [3], -145% (inactive); in experiment [7], -0.603% (inactive); in experiment [8], 9.62% (inactive). Besides, the inhibition of aggregation in experiment [2] was -0.2% (inactive). For the same compound, the nuclei count in experiment [2] stood at 110%; in experiment [3], 127%. Moreover, the fluorescence slope in experiment [4] was -0.579 (inactive); in experiment [6], 0.00603 (inactive). In addition, the NADPH fluorescence slope in experiment [5] is -1.8e-05 (inactive).
With `CCOc1nc2ccccc2nc1NS(=O)(=O)c1ccccc1`, the cell count in experiment [1] was determined as 769. Further, the inhibition in experiment [1] was -4.2% (inactive); in experiment [3], -10% (inactive); in experiment [7], 15.8% (inactive); in experiment [8] it was 20% (inactive). Moreover, in experiment [2], the inhibition of aggregation is 6.9% (inactive). Also, the nuclei count in experiment [2] is 126%; in experiment [3] it was 132%. For the same compound, the fluorescence slope is -0.462 (inactive) in experiment [4] and 0.00417 (inactive) in experiment [6]. The NADPH fluorescence slope in experiment [5] is -0.000234 (inactive).
As to `CCn1nnnc1SCC(=O)Nc1nnc(C(C)C)s1`, in experiment [1], the cell count is 324. Further, the inhibition in experiment [1] was -3% (inactive); in experiment [3], 1% (inactive); in experiment [7], 5.57% (inactive); in experiment [8], -1.53% (inactive). Also, the inhibition of aggregation in experiment [2] was 21.9% (inactive). Also, the nuclei count in experiment [2] is 96.2%; in experiment [3] it was 116%. Further, the fluorescence slope in experiment [4] is -0.361 (inactive); in experiment [6] it was 0.0049 (inactive). For the same compound, the NADPH fluorescence slope in experiment [5] is -4.7e-05 (inactive).
